PDI turbidity: inhibitors of human protein disulfide isomerase. P07237. PDI insulin aggregation turbidity, A650, 90 min. inhibition, % at 10 µM. hit rate 0.052% among 350,000;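 active = mean inhibition across replicates of 30% or more, whatever share of single replicates reach that level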
FGF22 binding: binders of recombinant human FGF22 by thermal shift. Q9HCT0. SYPRO orange fluorescence; percent of sucrose octasulfate shift, DMSO zero. activity (Tm shift, normalised), % at 9.99 µM. hit rate 1.5% among 340,000. AID 651658;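 active = mean Tm shift, scaled 0 neutral to 100 positive control, at about 1.3% or above, every replicate too, limit read from the data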
Target sequence (Q9HCT0 whole entry, looked up): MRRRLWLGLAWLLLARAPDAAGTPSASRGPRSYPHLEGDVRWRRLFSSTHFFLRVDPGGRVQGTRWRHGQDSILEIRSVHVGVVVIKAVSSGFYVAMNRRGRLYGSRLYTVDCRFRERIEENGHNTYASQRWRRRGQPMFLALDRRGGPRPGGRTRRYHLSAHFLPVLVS
FN deposit inh: fibronectin deposition inhibition | AH1F fibroblasts, Alexa488-fibronectin deposition fluorescence, overnight | inhibition, % at 12.6 µM | hit rate 0.086% among 350,000 | AID 743247;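 active = mean inhibition across replicates of 30% or more, regardless of how many single replicates reach that level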;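 note: positive control wells lacked labelled fibronectin entirely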
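Measured by – fluorescence 485/525 nm · System – AH1F fibroblast monolayer, labelled fibronectin deposition · Amount – 10000 cells per well · Buffer or medium – serum-reduced DMEM (2% serum) · Doses – single dose, pinned · Also added – fluorescent fibronectin at 24 nM final · Schedule – 1 h cell attachment, overnight exposure to compound and label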
MLL AF4-AF9 inh: inhibitors of human MLL-AF4/AF9 interaction | inhibition, % at 10 µM | AlphaScreen, biotin-AF4 peptide binding to FLAG-AF9 | P42568 | hit rate 0.47% among 350,000 | AID 651704;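 active = every replicate reaching a set inhibition limit, whatever the replicate mean, cut at about 25% in these data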;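 note: 0% = plate neutral control median and 100% = total signal loss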
ERp5 inh: blocks human ERp5 reductase activity on insulin | Q15084 | inhibition, % at 9.99 µM | ERp5 insulin aggregation, absorbance 650 nm, 90 min | hit rate 0.05% among 350,000;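 active = mean replicate inhibition above about 25%, with every replicate also reaching it, limit read from the data, passing the limit was not always enough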
Target sequence (Q15084 whole entry, looked up): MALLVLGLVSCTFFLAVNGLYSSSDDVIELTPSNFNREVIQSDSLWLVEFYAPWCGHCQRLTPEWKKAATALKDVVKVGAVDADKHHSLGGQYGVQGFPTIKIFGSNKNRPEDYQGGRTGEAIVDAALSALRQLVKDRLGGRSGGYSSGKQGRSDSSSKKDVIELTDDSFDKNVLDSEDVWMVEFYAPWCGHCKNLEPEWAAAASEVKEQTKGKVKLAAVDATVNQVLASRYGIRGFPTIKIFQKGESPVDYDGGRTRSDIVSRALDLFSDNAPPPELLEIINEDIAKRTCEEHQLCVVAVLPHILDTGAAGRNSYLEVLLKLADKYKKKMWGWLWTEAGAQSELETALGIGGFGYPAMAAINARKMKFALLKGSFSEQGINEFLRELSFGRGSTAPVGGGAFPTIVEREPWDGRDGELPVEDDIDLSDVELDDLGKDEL
ARNT-TACC3 inh: disrupts binding between human ARNT and TACC3; AID 623870; AlphaScreen His-ARNT PAS-B/GST-TACC3 binding, luminescence; TACC3 fragment carries E629A point mutation; hit rate 0.66% among 390,000; Q9Y6A5; inhibition, % at 9.99 µM;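 active = mean inhibition of replicates at least 50% and at least half of replicates each reaching 50%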;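 note: 0% = complete ARNT plus TACC3 wells and 100% = ARNT alone without TACC3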
The depositor's hits bear a star; x = no result given. A selection: hits, their analogues and other compounds. The true share with any hit is near 2.1%.

SMILES	PDI turbidity	FGF22 binding	FN deposit inh	MLL AF4-AF9 inh	ERp5 inh	ARNT-TACC3 inh
CN1CCN(c2ccc([N+](=O)[O-])c3no[n+]([O-])c23)CC1	2	0	8	2	1	38*
C/C=C/c1ccc(C2[C@@H]3CN(C(=O)C4CC4)C[C@H]2N3)cc1 (stereo partly drawn)	x	x	1	-10	-3	x
O=C(Cc1ccccn1)N1CCCCN2[C@H](CO)[C@@H](c3ccc(C#Cc4ccccc4)cc3)[C@@H]2C1	x	0	x	-2	3	-5
O=c1[nH]c(O)c(N=Nc2cc([N+](=O)[O-])ccc2O)c(=O)[nH]1	4	0	-4	-2	10	57*
COc1ccc2[nH]c(C)c(CCNCc3cn(C)c4ccccc34)c2c1	3	0	1	51*	x	x
CCOC(=O)[C@@H]1[C@@H]2NC(=S)N(C)[C@@]1(COCc1ccc(OC)cc1)Oc1ccccc12	x	0	x	6	3	27
C[C@@H]1CN([C@@H](C)CO)C(=O)c2c(c3ccccc3n2C)-c2ccccc2CO[C@H]1CN(C)C(=O)Oc1ccccc1	x	x	-2	11	-4	x
NC(=O)c1cn(C2OC(CO)C(O)C2O)c2ncnc(N)c12 (stereo not drawn)	-5	0	53*	-2	3	-5
Cc1ccc2c(c1)C1CN(C)CCC1N2C(=O)c1cn(-c2ccccc2)nc1-c1ccccc1 (stereo not drawn)	3	1.6*	-8	17	-66	12
C=CCN1C(=O)NC(=O)/C(=C/c2c(CCN(C)C(=O)c3ccccc3)cc3c(c2OC)OCO3)C1=O	x	0	x	-2	1	-5
CC(C)OC(=O)Nc1ccc(N=C(N)N[N+](=O)[O-])cc1	7	43*	2	-1	7	-6
CC1CN1c1cc2c(c3c1ccn3C)C1CCC2C1 (stereo not drawn)	x	0	7	40*	2	x
O=C(c1cccnc1)N1Cc2ccccc2-n2nncc2C1	1	44*	2	1	1	x
COc1ccc(CCn2c(O)c(/C=N/NC(=O)c3ccncc3)c(=O)[nH]c2=O)cc1OC	-6	0	-5	9	2	76*
CC(=O)N1C[C@@H]2C(c3ccc(Br)cc3)[C@H](C1)N2CC1CC1 (stereo partly drawn)	x	x	-11	x	x	x
O=c1[nH]c2ccccc2n1C1CCN(C(CCc2ccccc2)c2nnnn2Cc2ccccc2)CC1 (stereo not drawn)	x	0	41*	0	-9	x
COC(=O)[C@H]1[C@H](CO)[C@H]2Cn3c(ccc(-c4ccccc4F)c3=O)[C@@H]1N2	x	0	x	-1	5	0
Cc1ccc(-n2c(O)c(/C=N/NC(=O)c3ccncc3)c(=O)[nH]c2=O)cc1	5	0	x	7	-3	x
COC(=O)[C@H]1[C@H](CO)[C@H]2Cn3c(ccc(C4=CCCC4)c3=O)[C@@H]1N2Cc1ccccn1	x	0	x	0	-2	3
Clc1ccc2c(c1)C(OC1CN3CCC1CC3)c1ccccc1CS2 (stereo not drawn)	2	0	7	20	-3	7
O=C(N/N=C/c1c(O)n(C2CC2)c(=S)[nH]c1=O)c1ccccc1O	-6	x	3	x	x	60*
O=C1NC(=O)C(=Cc2ccc(Sc3ccccc3)o2)C(=O)N1	4	0	-8	2	6	1
Cc1ccc2c(c1)C1CN(C)CCC1N2C(=O)c1cccnc1Cl (stereo not drawn)	-1	0	-14	7	-5	-8
CCCCn1c(O)c(/C=N/NC(=O)c2ccncc2)c(=O)[nH]c1=S	5	0	-4	3	1	60*
CS(=O)(=O)N1C[C@@H]2C(c3ccc(Br)cc3)[C@H](C1)N2CC1CC1 (stereo partly drawn)	x	x	3	x	x	x
SMILES	PDI turbidity	FGF22 binding	FN deposit inh	MLL AF4-AF9 inh	ERp5 inh	ARNT-TACC3 inh
CC(=NCCCn1ccnc1)c1c(O)n(-c2ccccc2)c(=O)[nH]c1=O	-3	0	-6	2	4	11
COC(=O)[C@@H]1[C@@H](CO)[C@@H]2Cn3c(ccc(-c4cccnc4)c3=O)[C@H]1N2S(=O)(=O)c1ccccc1C	x	0	x	-1	-1	-12
CCN1C[C@]2(COC(=O)c3ccccc3N)CC[C@H](OC)C34[C@@H]5C[C@H]6[C@H](OC)[C@@H]5[C@](O)(C[C@@H]6OC)[C@@](O)([C@H]13)[C@@H](OC)[C@@H]42	45*	0	1	-1	2	-8
O=C1CNC[C@@H]2[C@H](c3ccc(Br)cc3)[C@@H](CO)N12	x	0	0	-4	1	x
Cc1c(N=Nc2c(O)[nH]c(=O)[nH]c2=O)c(=O)n(-c2ccccc2)n1C	2	0	-12	-3	6	65*
Cc1c(N=Nc2c(O)n(-c3ccc(Br)cc3)c(=O)[nH]c2=O)c(=O)n(-c2ccccc2)n1C	-3	0	0	0	-4	61*
CC(=O)Nc1ccc(OCCF)cc1	10	43*	6	-1	3	-6
CNc1cc(Cl)c2nonc2c1[N+](=O)[O-]	13	42	49*	-4	-6	4
O=C(Cc1ccccn1)N1CC2(C1)[C@H](c1ccccc1)[C@@H](CO)N2Cc1ccccn1	x	1	x	2	-1	x
CC(=O)NC1=C(N2CC2C)C(=O)C(NC(C)=O)=C(N2CC2C)C1=O (stereo not drawn)	13	0	-7	-5	9	8.8*
CCOC(=O)c1ccc(N=Cc2c(O)n(-c3ccccc3F)c(=S)[nH]c2=O)cc1	0	0	4	-5	4	-3
COc1ccc(/C=C2\C(=O)NC(=S)N(C)C2=O)cc1C	3	0	x	1	3	55*
COCCn1c(O)c(/C=N/NC(=O)CSC(=S)N2CCCC2)c(=O)[nH]c1=S	-12	0	12	-1	2	61*
N#Cc1cccc(-c2ccc([C@H]3[C@H]4CN(C(=O)Cc5ccccc5)CCCCN4[C@H]3CO)cc2)c1	x	-1	x	-2	7	5
COC(=O)[C@@H]1[C@@H](CO)[C@@H]2Cn3c(ccc(-c4ccccc4F)c3=O)[C@H]1N2C(=O)C1CCC1	x	0	x	1	-2	-2
Cc1cccc(N=Nc2ccc(N(C)C)cc2)c1	-7	0	0	27*	2	-5
CC(C)NC(=O)N1C[C@@H]2C(c3ccc(Br)cc3)[C@H](C1)N2CC1CC1 (stereo partly drawn)	x	x	-5	x	x	x
CCN1[C@@H]2c3ccc(-c4cccc(C(=O)N(C)C)c4)c(=O)n3C[C@H]1[C@H](CO)[C@H]2C(=O)OC	x	0	x	-28	-11	-1
CCOc1ccc(NC(=O)c2c(O)[nH]c(=O)[nH]c2=O)cc1	-4	0	-14	1	2	0
O=C(N/N=C/c1c(O)n(CCC2=CCCCC2)c(=S)[nH]c1=O)c1ccccc1	-1	0	-6	-3	5	27
CN(C)CC(C(=O)Cc1ccccc1)c1ccccc1 (stereo not drawn)	13	0	32*	-12	3	-12

Screening results from PubChem.
